# Measured values from ChEMBL document CHEMBL1136770, “The pharmacophore of short cationic antibacterial peptides” (2003).
# Non-standard residues stand in square brackets, D forms with d. Residues, ends and D or L forms follow the SMILES beside them. *: point of attachment. OBn = c1ccc(CO*)cc1
# Experiments:
# Format in all cases: functional
# [1] = test system: Staphylococcus epidermidis; test: Minimum inhibitory concentration against methicillin-resistant Staphylococcus epidermidis (ATCC 27626)
# [2] = test system: Escherichia coli; test: Minimum inhibitory concentration against Escherichia coli
# In short: (§1)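 Broth microdilution, inoculum 2 × 10⁶ cfu/mL, in 1% Bacto Peptone water, overnight at 37 °C. At least three independent dilutions tested in parallel. Gentamicin susceptibility run as internal standard.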
# [3] = test system: Staphylococcus aureus; test: Minimum inhibitory concentration against Staphylococcus aureus; in short: as §1
# [4] = test system: Staphylococcus aureus; test: Minimum inhibitory concentration against methicillin-resistant Staphylococcus aureus (ATCC 33591)
compound,measurement,setting,value
NC(N)=NCCC[C@H](N)C(=O)N[C@@H](Cc1c[nH]c2ccccc12)C(=O)N[C@H](CCCN=C(N)N)C(=O)N[C@H](Cc1c[nH]c2ccccc12)C(=O)OCc1ccccc1,MIC,[1],2.5 µg/mL
same,MIC,[2],75 µg/mL
same,MIC,[3],5 µg/mL
same,MIC,[4],2.5 µg/mL
NC(N)=NCCC[C@H](N)C(=O)N[C@@H](Cc1c[nH]c2ccccc12)C(=O)OCc1ccccc1,MIC,[1],10 µg/mL
same,MIC,[2],> 200 µg/mL
same,MIC,[3],15 µg/mL
same,MIC,[4],15 µg/mL
NC(N)=NCCC[C@@H](N)C(=O)N[C@@H](Cc1c[nH]c2ccccc12)C(=O)OCc1ccccc1,MIC,[1],25 µg/mL
same,MIC,[2],> 200 µg/mL
same,MIC,[3],25 µg/mL
same,MIC,[4],25 µg/mL
NC(N)=NCCC[C@H](NC(=O)[C@H](Cc1c[nH]c2ccccc12)NC(=O)[C@@H](N)CCCN=C(N)N)C(=O)N[C@@H](Cc1c[nH]c2ccccc12)C(=O)OCc1ccccc1,MIC,[1],2.5 µg/mL
same,MIC,[2],50 µg/mL
same,MIC,[3],2.5 µg/mL
same,MIC,[4],2.5 µg/mL
COC(=O)[C@H](CCCN=C(N)N)NC(=O)[C@H](Cc1c[nH]c2ccccc12)NC(=O)C1CCCCC1,MIC,[2],> 200 µg/mL
same,MIC,[3],> 200 µg/mL
NC(N)=NCCC[C@H](N)C(=O)N[C@H](Cc1c[nH]c2ccccc12)C(=O)OCc1ccccc1,MIC,[1],25 µg/mL
same,MIC,[2],> 200 µg/mL
same,MIC,[3],50 µg/mL
same,MIC,[4],50 µg/mL
NC(N)=NCCC[C@H](N)C(=O)N[C@@H](Cc1ccccc1)C(=O)OCc1ccccc1,MIC,[1],75 µg/mL
same,MIC,[2],> 200 µg/mL
same,MIC,[3],200 µg/mL
same,MIC,[4],200 µg/mL
NC(N)=NCCC[C@@H](N)C(=O)N[C@H](Cc1c[nH]c2ccccc12)C(=O)OCc1ccccc1,MIC,[1],20 µg/mL
same,MIC,[2],> 200 µg/mL
same,MIC,[3],50 µg/mL
same,MIC,[4],50 µg/mL
NC(N)=NCCC[C@H](NC(=O)[C@@H](N)Cc1c[nH]c2ccccc12)C(=O)N[C@@H](Cc1c[nH]c2ccccc12)C(=O)OCc1ccccc1,MIC,[1],5 µg/mL
same,MIC,[2],75 µg/mL
same,MIC,[3],5 µg/mL
same,MIC,[4],5 µg/mL
N=C(N)NCCC[C@H](NC(=O)C1CCCCC1)C(=O)N[C@@H](Cc1c[nH]c2ccccc12)C(=O)OCc1ccccc1,MIC,[2],200 µg/mL
same,MIC,[3],25 µg/mL
NC(N)=NCCC[C@@H](NC(=O)[C@H](N)Cc1c[nH]c2ccccc12)C(=O)N[C@H](Cc1c[nH]c2ccccc12)C(=O)OCc1ccccc1,MIC,[1],5 µg/mL
same,MIC,[2],75 µg/mL
same,MIC,[3],5 µg/mL
same,MIC,[4],5 µg/mL
NC(N)=NCCC[C@H](NC(=O)[C@H](N)Cc1c[nH]c2ccccc12)C(=O)N[C@@H](Cc1c[nH]c2ccccc12)C(=O)OCc1ccccc1,MIC,[1],10 µg/mL
same,MIC,[2],75 µg/mL
same,MIC,[3],20 µg/mL
same,MIC,[4],20 µg/mL
COC(=O)[C@H](CCCN=C(N)N)NC(=O)[C@H](Cc1c[nH]c2ccccc12)NC(=O)Cc1c[nH]c2ccccc12,MIC,[2],200 µg/mL
same,MIC,[3],200 µg/mL
N=C(N)NCCC[C@H](NC(=O)Cc1c[nH]c2ccccc12)C(=O)N[C@@H](Cc1c[nH]c2ccccc12)C(=O)OCc1ccccc1,MIC,[2],150 µg/mL
same,MIC,[3],20 µg/mL
NC(=O)[C@H](CCCN=C(N)N)NC(=O)[C@H](Cc1c[nH]c2ccccc12)NC(=O)[C@@H](N)CCCN=C(N)N (H-Arg-Trp-Arg-NH2),MIC,[2],> 200 µg/mL
same,MIC,[3],> 200 µg/mL
NCCCC[C@H](N)C(=O)N[C@@H](Cc1c[nH]c2ccccc12)C(=O)OCc1ccccc1 (H-Lys-Trp-OBn),MIC,[1],25 µg/mL
same,MIC,[2],> 200 µg/mL
same,MIC,[3],50 µg/mL
same,MIC,[4],25 µg/mL
NCCCC[C@H](N)C(=O)N[C@H](Cc1c[nH]c2ccccc12)C(=O)OCc1ccccc1 (H-Lys-[dW]-OBn),MIC,[1],25 µg/mL
same,MIC,[2],> 200 µg/mL
same,MIC,[3],75 µg/mL
same,MIC,[4],50 µg/mL
NC(N)=NCCC[C@H](NC(=O)[C@@H](N)Cc1ccccc1)C(=O)OCc1ccccc1 (H-Phe-Arg-OBn),MIC,[1],200 µg/mL
same,MIC,[2],> 200 µg/mL
same,MIC,[3],> 200 µg/mL
same,MIC,[4],200 µg/mL
NC(=O)[C@H](CCCN=C(N)N)NC(=O)[C@H](Cc1c[nH]c2ccccc12)NC(=O)[C@H](Cc1c[nH]c2ccccc12)NC(=O)[C@@H](N)CCCN=C(N)N (H-RWWR-NH2),MIC,[2],> 200 µg/mL
same,MIC,[3],100 µg/mL
COC(=O)[C@H](CCCN=C(N)N)NC(=O)[C@H](Cc1c[nH]c2ccccc12)NC(=O)[C@H](Cc1c[nH]c2ccccc12)NC(=O)[C@@H](N)CCCN=C(N)N (H-RWWR-OMe),MIC,[1],15 µg/mL
same,MIC,[2],> 200 µg/mL
same,MIC,[3],75 µg/mL
same,MIC,[4],50 µg/mL
NC(N)=NCCC[C@H](NC(=O)[C@@H](N)Cc1c[nH]c2ccccc12)C(=O)OCc1ccccc1 (H-Trp-Arg-OBn),MIC,[1],75 µg/mL
same,MIC,[2],> 200 µg/mL
same,MIC,[3],200 µg/mL
same,MIC,[4],75 µg/mL
COC(=O)[C@H](CCCN=C(N)N)NC(=O)[C@@H](N)Cc1c[nH]c2ccccc12 (H-Trp-Arg-OMe),MIC,[1],> 200 µg/mL
same,MIC,[2],> 200 µg/mL
same,MIC,[3],> 200 µg/mL
same,MIC,[4],> 200 µg/mL
NC(=O)[C@H](Cc1c[nH]c2ccccc12)NC(=O)[C@H](CCCN=C(N)N)NC(=O)[C@@H](N)Cc1c[nH]c2ccccc12 (H-Trp-Arg-Trp-NH2),MIC,[2],> 200 µg/mL
same,MIC,[3],100 µg/mL
COC(=O)[C@H](CCCN=C(N)N)NC(=O)[C@H](Cc1c[nH]c2ccccc12)NC(=O)[C@@H](N)Cc1c[nH]c2ccccc12 (H-Trp-Trp-Arg-OMe),MIC,[1],100 µg/mL
same,MIC,[2],> 200 µg/mL
same,MIC,[3],> 200 µg/mL
same,MIC,[4],200 µg/mL
NC(=O)[C@H](Cc1c[nH]c2ccccc12)NC(=O)[C@H](CCCN=C(N)N)NC(=O)[C@H](CCCN=C(N)N)NC(=O)[C@@H](N)Cc1c[nH]c2ccccc12 (H-WRRW-NH2),MIC,[2],> 200 µg/mL
same,MIC,[3],200 µg/mL
NC(=O)[C@H](CCCN=C(N)N)NC(=O)[C@H](Cc1c[nH]c2ccccc12)NC(=O)[C@H](CCCN=C(N)N)NC(=O)[C@@H](N)Cc1c[nH]c2ccccc12 (H-WRWR-NH2),MIC,[2],> 200 µg/mL
same,MIC,[3],200 µg/mL
COC(=O)[C@H](CCCN=C(N)N)NC(=O)[C@H](Cc1c[nH]c2ccccc12)NC(=O)[C@H](CCCN=C(N)N)NC(=O)[C@@H](N)Cc1c[nH]c2ccccc12 (H-WRWR-OMe),MIC,[1],75 µg/mL
same,MIC,[2],> 200 µg/mL
same,MIC,[3],> 200 µg/mL
same,MIC,[4],100 µg/mL
NCCCC[C@@H](N)C(=O)N[C@@H](Cc1c[nH]c2ccccc12)C(=O)OCc1ccccc1 (H-[dK]-Trp-OBn),MIC,[1],25 µg/mL
same,MIC,[2],> 200 µg/mL
same,MIC,[3],75 µg/mL
same,MIC,[4],50 µg/mL
H-RRRWWW-NH2,MIC,[2],5 µg/mL
same,MIC,[3],5 µg/mL
H-RWRWR-NH2,MIC,[2],200 µg/mL
same,MIC,[3],25 µg/mL
H-RWRWRW-NH2,MIC,[2],5 µg/mL
same,MIC,[3],5 µg/mL
H-RWWWRR-NH2,MIC,[2],25 µg/mL
same,MIC,[3],5 µg/mL
H-WRWRW-NH2,MIC,[2],15 µg/mL
same,MIC,[3],10 µg/mL
H-WRWRWR-NH2,MIC,[2],10 µg/mL
same,MIC,[3],7.5 µg/mL
H-WRWRY-NH2,MIC,[2],100 µg/mL
same,MIC,[3],50 µg/mL
H-WRYRW-NH2,MIC,[2],100 µg/mL
same,MIC,[3],50 µg/mL
H-WWRRRW-NH2,MIC,[2],25 µg/mL
same,MIC,[3],10 µg/mL
